# Rtt109 HAT inh – C. albicans Rtt109 histone acetyltransferase inhibition | purified Rtt109/Vps75, ThioGlo CoA-SH fluorescence, 4 h | inhibition, % at 34.9 µM | hit rate 0.16% among 330,000 | AID 540336;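 active means inhibition of at least 50% in every replicate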
# Target sequence (Q5AAJ8 whole entry, looked up): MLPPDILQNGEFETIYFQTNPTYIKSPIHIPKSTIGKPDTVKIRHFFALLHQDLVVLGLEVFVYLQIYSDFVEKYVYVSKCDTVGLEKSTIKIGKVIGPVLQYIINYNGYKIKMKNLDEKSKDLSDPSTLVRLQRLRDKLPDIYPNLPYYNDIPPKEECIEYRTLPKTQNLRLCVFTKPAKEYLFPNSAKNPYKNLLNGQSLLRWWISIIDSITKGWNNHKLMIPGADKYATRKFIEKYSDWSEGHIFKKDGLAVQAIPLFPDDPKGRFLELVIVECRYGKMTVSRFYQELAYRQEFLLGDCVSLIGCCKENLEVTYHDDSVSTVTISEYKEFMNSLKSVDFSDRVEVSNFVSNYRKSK
# ARFGAP1 inhibitor – inhibits rat ARF GTPase activating protein 1; Q62848; Arfgap1-stimulated ARF1 GTP hydrolysis, GDP FP detection; inhibition, % at 16.5 µM; hit rate 0.26% among 360,000;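 active means inhibition above a per-plate limit, mean inhibition of low control wells plus 3 SD, cut at about 25% in these data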;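 further: 0% = DMSO wells with enzyme and 100% = wells lacking Arfgap1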
# Target sequence (Q62848 1-136 limits assumed): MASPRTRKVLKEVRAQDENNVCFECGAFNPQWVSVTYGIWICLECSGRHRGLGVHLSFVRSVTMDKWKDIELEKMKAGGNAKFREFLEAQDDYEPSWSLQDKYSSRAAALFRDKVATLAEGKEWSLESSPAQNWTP
#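 System: truncated rat Arfgap1 GAP domain / Benchmarks: high control wells lacking Arfgap1, low control full reaction with DMSO / Times: compound-enzyme preincubation 20 min, reaction 120 min, detection 60 min, 25 °C / Repeats: one replicate per compound / Also added: human ARF1(Δ1-17)-GTP substrate / Measured by: Tracer-displacement fluorescence polarization with EDTA stop, 620/688 nm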
# ASAP1 GAP inh – blocks human ASAP1-stimulated Arf1 GTP hydrolysis; AID 624377; hit rate 0.19% among 360,000; Q9ULH1; GDP FP detection; inhibition, % at 16.5 µM; in the data active means inhibition above about 25%;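 further: 0% = vehicle with enzyme and substrate and 100% = no enzyme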
# FGF22 binding – FGF22 (human) thermal shift binding. hit rate 1.5% among 340,000. recombinant FGF22 thermal shift, SYPRO orange fluorescence; percent of sucrose octasulfate shift, DMSO zero. Q9HCT0. activity (Tm shift, normalised), % at 9.99 µM. AID 651658;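 active means mean Tm shift, scaled 0 neutral to 100 positive control, at about 1.3% or above, every replicate too, limit read from the data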
# Efflux pump mplx – inhibitors of Candida antifungal efflux pumps expressed in yeast | S. cerevisiae Candida pump triplex, Nile Red efflux | inhibition, % at 10 µM | hit rate 0.44% among 330,000 | AID 485275;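 active means plate passing quality check with inhibition over a set limit, or well fluorescence over plate mean plus 4 SD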;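 further: Nile Red retained in pooled yeast measured as flow cytometry median fluorescence; 0% = buffer negative control and 100% = Enniatin B positive control; higher means more Nile Red kept so more efflux inhibition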
# Cmpd fluor yeast – counter-screen for efflux pump inhibitors: compound fluorescence; shares compounds with Efflux pump mplx; S. cerevisiae AD/pABC3, flow cytometry; fluorescence ratio to DMSO, % at 10 µM; hit rate 4% among 1,700;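 active means fluorescence ratio to DMSO above its plate's cutoff, the plate mean ratio plus 5 SD, cut at about 210% in these data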;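 further: unstained yeast with no Nile Red so the signal is compound autofluorescence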
# Mdr1 pump inh – Candida Mdr1 efflux pump inhibition | S. cerevisiae AD/CaMDR1, Nile Red efflux, flow cytometry | AID 588518 | hit rate 1% among 1,700 | shares compounds with Efflux pump mplx | inhibition, % at 10 µM; in the data active means inhibition above about 26%;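 further: 0% = DMSO vehicle and 100% = reference inhibitor; higher means more Nile Red retained so more efflux inhibition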
# CaCdr2 efflux inh – Candida Cdr2 efflux pump inhibition; shares compounds with Efflux pump mplx; S. cerevisiae AD/CaCDR2, Nile Red retention, flow cytometry; Nile Red retention ratio vs DMSO, % at 10 µM; hit rate 4% among 1,700; AID 588520; in the data active means Nile Red retention ratio vs DMSO above about 190%;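 further: higher ratio means more blocking of Cdr2 efflux of the dye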
# Cdr1 pump inh – blocks the Candida albicans Cdr1 efflux pump in yeast. shares compounds with Efflux pump mplx. S. cerevisiae AD/CaCDR1, Nile Red efflux, flow cytometry. inhibition, % at 10 µM. hit rate 1% among 1,700. AID 588522;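 active means inhibition above the screen-wide mean plus twice its standard deviation, cut at about 32% in these data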
# Active calls of the source: *; nt = no result given. A selection: hits, their analogues and other compounds. The true share with any hit is near 1.9%.
SMILES,Rtt109 HAT inh,ARFGAP1 inhibitor,ASAP1 GAP inh,FGF22 binding,Efflux pump mplx,Cmpd fluor yeast,Mdr1 pump inh,CaCdr2 efflux inh,Cdr1 pump inh
Cc1cccc(Nc2cc(=O)[nH]c(=O)[nH]2)c1,-6,0,-16,0,6.5*,102,0,116,0
Clc1ccc(OCc2nn[nH]n2)cc1,-20,9,-1,0,0,nt,nt,nt,nt
NC(=O)C1CCN(c2nc(-c3ccccc3F)cs2)CC1,3,0,6,0,7.5*,100,0,103,0
Cc1ccc(C(C(=O)NC2CCCC2)N(Cc2ccco2)C(=O)CCC(=O)Nc2cc(C)on2)cc1 (stereo unspecified),26,4,6,nt,0,87,0,95,0
CC(C)c1ccc(S(=O)(=O)Nc2ccc(O)c(Sc3ncn[nH]3)c2)cc1,0,13,-6,0,-1,111,0,116,0
Cc1ccc2nc(SCC(=O)Nc3ccc(C)c(Cl)c3)nc(=O)n2c1,-2,20,0,0,0,nt,nt,nt,nt
O=C1NC(=S)S/C1=C\c1ccc(SCc2ccco2)o1,4,nt,nt,nt,4.7*,125,0,157,0
CCN(CC)c1ccc(C=N/C(C#N)=C(\N)C#N)cc1,6,8,-9,nt,0.7*,128,1,348*,2
O=C(O)c1cc(=O)n(Cc2ccccc2)c(=O)[nH]1,-1,8,16,0,0,nt,nt,nt,nt
CCN(CC)C1=CC2=CC(=C(C#N)C#N)CCC2CC1 (stereo unspecified),-1,-5,4,0,3.4*,155,1,225*,1
CCCNC(=O)CN1C(=O)NC(Cc2c[nH]c3ccccc23)C1=O (stereo unspecified),-10,-12,1,0,0,nt,nt,nt,nt
O=C(CCl)Nc1ccc2c(c1)OCO2,8,0,-4,0,1.2*,82,0,91,0
CCC(=O)Nc1cc(C(=O)OCC(=O)c2ccc(Cl)cc2Cl)ccc1C,10,-2,0,nt,0,nt,nt,nt,nt
CCn1ncc(/C=C/C(=O)c2ccccc2)c1C,3,2,0,nt,11*,106,0,91,0
Cc1nn(Cc2cccc(C(=O)NC34CC5CC(CC(C5)C3)C4)c2)c(C)c1Br,nt,6,-3,nt,0.3*,108,0,102,0
O=C(COC(=O)CNC(=O)c1ccccc1)NCCc1ccccc1,0,-6,-1,0,0,nt,nt,nt,nt
Cc1ccc(C(=O)OCC(=O)NCCN2C(=O)CSC2=O)cc1,-3,13,2,0,0,101,0,102,0
CCOC(=O)C1C(=O)C=C(/C=C/c2ccc(N(C)C)cc2)CC1c1ccccc1 (stereo unspecified),-2,5,-5,nt,0.6*,588*,0,125,0
COc1cccc(CN(C)C(=O)c2ccc(S(=O)(=O)Nc3ccccc3C)cc2)c1OC,nt,-4,9,0,nt,nt,nt,nt,nt
O=C1CN(C(=O)COC(=O)Cc2ccccc2F)c2ccccc2N1,-5,-23,-2,0,0,nt,nt,nt,nt
CN(C)CCN(C(=O)c1ccc(S(=O)(=O)N2CCc3ccccc32)cc1)c1nc2ccc(F)cc2s1,32,8,-12,0,0.4*,110,0,108,0

# Compound activity as filed in PubChem BioAssay.
